This is an account of results in ChEMBL document CHEMBL4406821, “Novel dual inhibitors targeting CDK4 and VEGFR2 synergistically suppressed cancer progression and angiogenesis” (Eur J Med Chem, 2019).

The source made the active and inactive calls. The rule behind the calls is not given here.

Data set [1] has as its target Vascular endothelial growth factor receptor 2 (Homo sapiens, UniProt P35968). The experiment in a line: Inhibition of VEGFR2 in HUVEC cells assessed as reduction in Akt phosphorylation at 20 to 40 nM incubated for 48 hrs by Western blot analysis. Format: cell-based. Put shortly:
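HUVECs were maintained in 1640 medium with 10% FBS. They were treated with graded concentrations for 48 h, PBS-washed and lysed in RIPA buffer. Immunoblots were probed for total and phospho VEGFR2, STAT3, Akt, Erk1 and Src, each at 1:1000. β-actin served as loading control.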

Data set [2] relates to SiHa. The data set is described as follows: Induction of apoptosis in human SiHa cells assessed as increase in late apoptotic cells at 20 to 40 nM incubated for 48 hrs by annexin V FITC and propidium iodide staining based flow cytometry. Format: functional, cell-based. Put shortly:
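Annexin V-FITC/PI double staining with flow-cytometric readout. MDA-MB-231, T-47D, SiHa and HeLa cells were treated with graded concentrations for 48 h. MDA-MB-231 and T-47D were grown in DMEM and SiHa in 1640 medium, each with 10% FBS and 1% penicillin/streptomycin at 37°C under 5% CO2. Early- and late-stage apoptotic fractions were scored.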
A general note: Flow cytometry measures light scatter and fluorescence of single cells or particles in a stream.

Data set [3] in a line: AUMC (0 to t) in Sprague-Dawley rat at 10 mg/kg, iv by HPLC-MS analysis. Format: ADME, organism-based. As to conditions: in vivo. Put shortly:
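Rats fitted with jugular vein catheters for serial blood sampling. Compound dissolved in saline with 5% (v/v) DMSO and given as a single 10 mg/kg dose iv or po after an overnight fast, n = 5 per group. Plasma isolated at once and measured by HPLC with tandem MS detection. Parameters derived by noncompartmental fitting.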

A short description of data set [4]: VRT (0 to t) in Sprague-Dawley rat at 10 mg/kg, iv by HPLC-MS analysis. Format: ADME, organism-based. As to conditions: in vivo.
In data set [5] the target is Tyrosine-protein kinase Blk (Homo sapiens) (UniProt P51451). The experiment in a line: Inhibition of recombinant full length human BLK at 1 uM using poly(Glu, Tyr) 4:1 as substrate incubated for 40 mins in presence of [gamma-33P]-ATP by scintillation counting method relative to control. The gist of the method: (§1)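 Kinase panel profiling at 1 μM performed by Eurofins KinaseProfiler; percent inhibition reported as mean of two independent experiments.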
Sequence of Tyrosine-protein kinase Blk (Homo sapiens) (P51451 2-505 limits assumed): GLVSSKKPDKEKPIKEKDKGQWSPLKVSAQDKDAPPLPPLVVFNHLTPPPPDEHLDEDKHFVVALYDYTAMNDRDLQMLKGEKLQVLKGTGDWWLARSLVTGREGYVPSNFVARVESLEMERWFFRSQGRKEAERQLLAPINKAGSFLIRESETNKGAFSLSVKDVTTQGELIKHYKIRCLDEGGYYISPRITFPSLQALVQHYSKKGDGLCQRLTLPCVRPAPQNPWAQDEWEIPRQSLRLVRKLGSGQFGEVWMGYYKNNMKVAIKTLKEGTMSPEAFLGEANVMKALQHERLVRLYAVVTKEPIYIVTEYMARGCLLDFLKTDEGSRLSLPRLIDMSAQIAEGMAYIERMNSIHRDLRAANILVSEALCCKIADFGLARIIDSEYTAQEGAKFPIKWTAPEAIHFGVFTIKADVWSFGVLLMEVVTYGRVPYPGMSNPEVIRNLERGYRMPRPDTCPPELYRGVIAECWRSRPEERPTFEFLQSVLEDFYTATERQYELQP

For data set [6], the target named is Casein kinase I isoform gamma-3 (Homo sapiens) (UniProt Q9Y6M4). The data set is described as follows: Inhibition of recombinant human CK1gamma3 (1 to 330 residues) at 1 uM using KRRRALS(p)VAS as substrate incubated for 40 mins in presence of [gamma-33P]-ATP by scintillation counting method relative to control. The gist of the method: (§2)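 Tested at a single 1 uM in an outsourced commercial kinase-profiling panel, read as percent inhibition. Each value is the mean of two independent experiments.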
Sequence of Casein kinase I isoform gamma-3 (Homo sapiens) (Q9Y6M4 whole entry, looked up, the tested form may be a part, canonical isoform): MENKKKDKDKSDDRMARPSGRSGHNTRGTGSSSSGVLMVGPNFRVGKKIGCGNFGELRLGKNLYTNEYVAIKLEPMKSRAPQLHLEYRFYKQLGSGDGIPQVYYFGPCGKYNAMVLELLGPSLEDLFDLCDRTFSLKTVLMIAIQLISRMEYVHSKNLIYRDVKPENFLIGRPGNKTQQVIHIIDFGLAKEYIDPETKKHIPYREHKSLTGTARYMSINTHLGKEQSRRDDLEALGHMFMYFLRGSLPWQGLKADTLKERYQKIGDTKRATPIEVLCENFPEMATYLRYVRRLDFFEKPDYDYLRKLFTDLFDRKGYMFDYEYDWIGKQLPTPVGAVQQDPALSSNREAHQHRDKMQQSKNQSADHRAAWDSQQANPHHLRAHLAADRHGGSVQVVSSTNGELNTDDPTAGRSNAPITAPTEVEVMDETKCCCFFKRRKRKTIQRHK

Data set [7] addresses Epidermal growth factor receptor (Homo sapiens) (UniProt P00533). The experiment in a line: Inhibition of recombinant human EGFR (696 to end residues) at 1 uM using poly(Glu, Tyr) 4:1 as substrate incubated for 40 mins in presence of [gamma-33P]-ATP by scintillation counting method relative to control. The gist of the method:
as §1

The target in data set [8] is Mitogen-activated protein kinase kinase kinase 9 (Homo sapiens) (UniProt P80192). The experiment in a line: Inhibition of recombinant human MLK1 (134 to 414 residues) at 1 uM using casein as substrate incubated for 40 mins in presence of [gamma-33P]-ATP by scintillation counting method relative to control.
The target of data set [9] is Serine/threonine-protein kinase Nek9 (Homo sapiens) (UniProt Q8TD19). The experiment in a line: Inhibition of recombinant human NEK9 (1 to 324 residues) at 1 uM using myelin basic protein as substrate incubated for 40 mins in presence of [gamma-33P]-ATP by scintillation counting method relative to control.
Sequence of Serine/threonine-protein kinase Nek9 (Homo sapiens) (Q8TD19 whole entry, the tested form may be a part): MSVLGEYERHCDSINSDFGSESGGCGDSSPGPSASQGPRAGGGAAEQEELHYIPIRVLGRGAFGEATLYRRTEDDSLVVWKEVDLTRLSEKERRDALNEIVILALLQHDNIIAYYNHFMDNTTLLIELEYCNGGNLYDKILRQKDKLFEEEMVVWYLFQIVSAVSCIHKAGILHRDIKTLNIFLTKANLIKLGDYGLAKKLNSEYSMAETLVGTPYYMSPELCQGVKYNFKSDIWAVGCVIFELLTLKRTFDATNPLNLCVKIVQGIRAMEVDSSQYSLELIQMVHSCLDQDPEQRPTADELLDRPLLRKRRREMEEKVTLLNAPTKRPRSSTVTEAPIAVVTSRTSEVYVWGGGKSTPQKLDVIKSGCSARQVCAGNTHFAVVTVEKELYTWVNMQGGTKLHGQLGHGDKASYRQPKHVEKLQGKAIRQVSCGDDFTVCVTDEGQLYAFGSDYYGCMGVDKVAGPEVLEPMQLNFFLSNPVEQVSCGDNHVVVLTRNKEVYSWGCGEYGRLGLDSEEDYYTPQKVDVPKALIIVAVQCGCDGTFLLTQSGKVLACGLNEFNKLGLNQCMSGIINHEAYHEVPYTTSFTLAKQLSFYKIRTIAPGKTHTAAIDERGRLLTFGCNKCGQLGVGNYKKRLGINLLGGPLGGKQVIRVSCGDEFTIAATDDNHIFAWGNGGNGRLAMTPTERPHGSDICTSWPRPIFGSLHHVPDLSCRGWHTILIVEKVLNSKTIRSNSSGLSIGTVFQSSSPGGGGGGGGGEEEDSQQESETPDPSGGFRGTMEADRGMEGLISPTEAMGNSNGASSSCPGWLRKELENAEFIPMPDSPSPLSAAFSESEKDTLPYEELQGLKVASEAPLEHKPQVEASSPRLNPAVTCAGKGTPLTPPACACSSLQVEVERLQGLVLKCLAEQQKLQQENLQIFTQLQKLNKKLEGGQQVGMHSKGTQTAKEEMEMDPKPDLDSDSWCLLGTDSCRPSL
Data set [10] has as its target Serine/threonine-protein kinase PAK 4 (Homo sapiens) (UniProt O96013). The data set is described as follows: Inhibition of recombinant human PAK4 (295 to end residues) at 1 uM using myelin basic protein as substrate incubated for 40 mins in presence of [gamma-33P]-ATP by scintillation counting method relative to control.
In data set [11] the target is cAMP-dependent protein kinase catalytic subunit PRKX (Homo sapiens) (UniProt P51817). The data set is described as follows: Inhibition of recombinant human full length PrKX at 1 uM using RRRLSFAEPG as substrate incubated for 40 mins in presence of [gamma-33P]-ATP by scintillation counting method relative to control.
Data set [12] has as its target Serine/threonine-protein kinase SBK1 (Homo sapiens) (UniProt Q52WX2). The data set is described as follows: Inhibition of recombinant human full length SBK1 at 1 uM using KKLRRTLSVA as substrate incubated for 40 mins in presence of [gamma-33P]-ATP by scintillation counting method relative to control.
For data set [13], the target named is Fibroblast growth factor receptor 3 (Homo sapiens) (UniProt P22607). The experiment in a line: Inhibition of recombinant human FGFR3 (447 to 761 residues) at 1 uM using poly(Glu, Tyr) 4:1 as substrate incubated for 40 mins in presence of [gamma-33P]-ATP by scintillation counting method relative to control. Put shortly: as §2
Sequence of Fibroblast growth factor receptor 3 (Homo sapiens) (P22607 23-806 limits assumed): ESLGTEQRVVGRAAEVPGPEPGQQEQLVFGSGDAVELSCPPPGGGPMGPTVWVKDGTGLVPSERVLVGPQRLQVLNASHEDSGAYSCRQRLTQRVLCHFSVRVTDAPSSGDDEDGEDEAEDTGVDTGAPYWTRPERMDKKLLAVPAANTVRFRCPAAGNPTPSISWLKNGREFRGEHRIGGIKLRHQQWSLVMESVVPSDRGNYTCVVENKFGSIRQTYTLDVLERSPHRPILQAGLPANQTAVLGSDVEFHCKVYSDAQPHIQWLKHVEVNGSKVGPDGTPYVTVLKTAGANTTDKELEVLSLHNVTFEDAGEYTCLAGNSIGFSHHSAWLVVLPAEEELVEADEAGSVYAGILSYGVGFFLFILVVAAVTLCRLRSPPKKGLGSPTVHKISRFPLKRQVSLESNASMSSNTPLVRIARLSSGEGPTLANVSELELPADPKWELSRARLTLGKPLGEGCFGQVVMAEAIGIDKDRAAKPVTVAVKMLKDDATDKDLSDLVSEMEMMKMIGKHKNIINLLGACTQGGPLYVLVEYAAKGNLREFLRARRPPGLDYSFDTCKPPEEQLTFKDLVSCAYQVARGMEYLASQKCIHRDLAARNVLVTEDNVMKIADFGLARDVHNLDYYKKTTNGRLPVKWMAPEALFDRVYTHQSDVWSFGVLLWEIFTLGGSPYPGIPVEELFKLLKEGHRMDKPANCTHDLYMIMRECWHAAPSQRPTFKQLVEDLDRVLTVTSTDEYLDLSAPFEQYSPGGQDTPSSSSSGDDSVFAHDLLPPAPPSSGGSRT
Data set [14] deals with SiHa. The experiment in a line: Induction of apoptosis in human SiHa cells assessed as decrease in Bcl2 expression at 40 to 80 nM incubated for 48 hrs by Western blot analysis. The data set is classed as functional, cell-based. Put shortly:
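Cancer cells were exposed to graded concentrations for 48 h, washed three times in PBS and lysed in RIPA buffer. Immunoblots were probed with anti-Rb, anti-phospho-Rb, anti-Ki67 and anti-Bcl-2, each at 1:1000. β-actin served as loading control.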

Data set [15] can be described thus: Toxicity in BALB/c mouse assessed as effect on blood parameter by measuring MCV at 40 mg/kg, po administered once two days for 4 times by hematology analyzer. The following applies: in vivo.
Data set [16] relates to MDA-MB-231. The experiment in a line: Induction of cell cycle arrest in human MDA-MB-231 cells assessed as accumulation in G2/M phase at 40 nM incubated for 36 hrs by propidium iodide staining based flow cytometry. The data set is classed as functional. Put shortly: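 Cells were treated with graded concentrations for 36 h, then fixed overnight in 70% ice-cold ethanol at 4°C and resuspended in PBS. Staining used 50 µg/ml PI plus 5 µg/ml RNase at 37°C for 30 min. DNA content was analysed by FACS to give G0/G1, S and G2/M fractions.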

For data set [17], the system named is HUVEC. The data set is described as follows: Antiproliferative activity against HUVEC cells assessed as reduction in cell viability at 40 nM measured upto 72 hrs by CCK8 assay. As to conditions: Homo sapiens. The data set is classed as functional, cell-based. The gist of the method:
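HUVECs, 3×10³ cells/well, kept in 1640 medium with 10% FBS at 37°C and 5% CO₂. Cells were treated at 20 or 40 nM or vehicle, and viability was read by CCK-8 (absorbance 450 nm) at 0, 12, 24, 36, 48, 60 and 72 h. Five replicates per sample.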

Data set [18] has as its system HeLa. The data set is described as follows: Antiproliferative activity against human HeLa cells assessed as reduction in cell viability at 80 nM incubated for 48 hrs by EdU staining based laser scanning confocal microscopy. The data set is classed as functional. The gist of the method: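 Cells, 5×10^4, were seeded in 24-well plates and treated for 48 h. They were then labeled using an EdU Apollo 488 imaging kit with Hoechst 33342 nuclear stain and imaged by laser scanning confocal microscopy. Percent EdU-positive cells = EdU-positive/Hoechst-stained × 100%.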

Data set [19] has as its system SiHa. The data set is described as follows: Inhibition of colony formation in human SiHa cells at 80 nM incubated for 5 days by crystal violet staining based light microscopy. Format: functional, cell-based. Put shortly: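 4 × 10^3 cells per well were cultured with graded concentrations for 5 days. Cells were then fixed with 20% methanol, stained with 0.5% crystal violet and photographed by light microscopy.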

Sequence of Serine/threonine-protein kinase PAK 4 (Homo sapiens) (O96013 whole entry, looked up): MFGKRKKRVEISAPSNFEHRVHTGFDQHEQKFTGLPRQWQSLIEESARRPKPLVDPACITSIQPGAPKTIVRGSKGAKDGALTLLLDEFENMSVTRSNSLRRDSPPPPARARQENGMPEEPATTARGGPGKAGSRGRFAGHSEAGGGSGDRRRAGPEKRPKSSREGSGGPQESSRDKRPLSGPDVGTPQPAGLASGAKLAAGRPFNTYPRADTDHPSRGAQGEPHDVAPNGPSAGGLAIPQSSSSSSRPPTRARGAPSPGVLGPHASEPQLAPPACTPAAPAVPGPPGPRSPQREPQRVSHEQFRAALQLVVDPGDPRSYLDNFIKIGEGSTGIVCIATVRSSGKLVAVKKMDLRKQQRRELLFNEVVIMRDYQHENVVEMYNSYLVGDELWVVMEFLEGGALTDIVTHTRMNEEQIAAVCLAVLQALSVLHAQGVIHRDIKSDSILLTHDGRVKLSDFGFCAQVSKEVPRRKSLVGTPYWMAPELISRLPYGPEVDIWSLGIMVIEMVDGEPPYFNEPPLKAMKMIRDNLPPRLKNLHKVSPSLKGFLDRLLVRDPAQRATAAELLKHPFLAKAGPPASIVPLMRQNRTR
Sequence of Serine/threonine-protein kinase SBK1 (Homo sapiens) (Q52WX2 whole entry, the tested form may be a part): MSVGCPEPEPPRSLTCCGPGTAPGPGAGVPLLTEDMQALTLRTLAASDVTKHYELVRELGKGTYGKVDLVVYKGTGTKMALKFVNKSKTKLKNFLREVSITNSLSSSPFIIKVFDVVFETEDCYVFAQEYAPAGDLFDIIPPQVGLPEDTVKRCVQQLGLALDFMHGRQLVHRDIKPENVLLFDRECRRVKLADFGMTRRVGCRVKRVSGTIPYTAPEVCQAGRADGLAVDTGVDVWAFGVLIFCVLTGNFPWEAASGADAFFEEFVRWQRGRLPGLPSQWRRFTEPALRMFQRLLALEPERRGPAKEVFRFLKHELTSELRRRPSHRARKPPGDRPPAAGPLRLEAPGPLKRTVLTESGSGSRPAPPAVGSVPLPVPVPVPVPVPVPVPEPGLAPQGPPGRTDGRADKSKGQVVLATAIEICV
Sequence of Epidermal growth factor receptor (Homo sapiens) (P00533 whole entry): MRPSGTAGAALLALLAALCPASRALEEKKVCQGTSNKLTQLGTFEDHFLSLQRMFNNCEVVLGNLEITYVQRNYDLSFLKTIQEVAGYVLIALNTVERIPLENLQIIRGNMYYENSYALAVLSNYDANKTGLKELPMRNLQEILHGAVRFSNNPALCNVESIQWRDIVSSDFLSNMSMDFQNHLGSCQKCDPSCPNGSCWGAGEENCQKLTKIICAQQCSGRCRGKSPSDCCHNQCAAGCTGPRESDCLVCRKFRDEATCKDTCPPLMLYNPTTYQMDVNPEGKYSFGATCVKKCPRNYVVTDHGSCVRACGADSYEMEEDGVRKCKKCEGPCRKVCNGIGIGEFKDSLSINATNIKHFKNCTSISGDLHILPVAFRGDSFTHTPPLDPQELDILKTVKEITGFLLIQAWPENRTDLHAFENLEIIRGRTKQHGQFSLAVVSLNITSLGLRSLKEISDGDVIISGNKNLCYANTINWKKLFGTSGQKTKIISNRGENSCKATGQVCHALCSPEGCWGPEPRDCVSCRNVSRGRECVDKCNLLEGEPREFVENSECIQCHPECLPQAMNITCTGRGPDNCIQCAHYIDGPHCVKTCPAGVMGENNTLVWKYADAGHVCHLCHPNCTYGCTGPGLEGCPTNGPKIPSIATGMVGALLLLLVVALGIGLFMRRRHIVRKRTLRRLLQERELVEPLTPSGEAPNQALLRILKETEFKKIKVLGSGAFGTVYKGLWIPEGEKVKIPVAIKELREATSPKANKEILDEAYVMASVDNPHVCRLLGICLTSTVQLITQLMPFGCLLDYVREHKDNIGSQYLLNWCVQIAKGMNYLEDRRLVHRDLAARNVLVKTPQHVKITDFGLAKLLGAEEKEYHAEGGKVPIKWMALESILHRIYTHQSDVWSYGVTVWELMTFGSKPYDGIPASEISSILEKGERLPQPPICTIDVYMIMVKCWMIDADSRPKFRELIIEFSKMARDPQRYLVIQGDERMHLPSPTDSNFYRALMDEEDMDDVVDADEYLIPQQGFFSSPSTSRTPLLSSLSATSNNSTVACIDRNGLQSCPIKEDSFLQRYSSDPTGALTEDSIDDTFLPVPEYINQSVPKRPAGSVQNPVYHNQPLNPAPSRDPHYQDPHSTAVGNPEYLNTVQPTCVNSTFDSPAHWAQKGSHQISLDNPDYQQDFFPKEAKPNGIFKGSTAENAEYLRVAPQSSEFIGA

In the case of `Cc1ccc(NC(=O)C2(C(=O)Nc3ccc(Nc4ncc(F)c(-c5cc(F)c6nc(C)n(C(C)C)c6c5)n4)cc3)CC2)cc1`, the inhibition (commonly the drop in the measured response relative to a control, in per cent) in data set [1] is “Active”. Further, the outcome in data set [2] and in [14] was Active. Moreover, the AUMCt in data set [3] was determined as 17 mg/L.hr. Moreover, the “VRT(t)” value in data set [4] stood at 2 h. Besides, the inhibition in [5] turned out to be 39%; in data set [6] it was 0%; in [7] it was 28%; in data set [8] it was 1%; in [9] it was 71%; in data set [10], 50%. Moreover, the values for the inhibition in data set [11], in [12] and in data set [13] were 43%, 13% and 0%, respectively. Further, the Activity entry in data set [15] is on record as “Non-Toxic”.
`COc1cc2nccc(Oc3ccc(NC(=O)C4(C(=O)Nc5ccc(F)cc5)CC4)cc3)c2cc1OC` [CABOZANTINIB]: the result in data set [16] was Active. For the same compound, the inhibition result in data set [17], in data set [18] and in [19] was “Active” each time.
